According to publication PMC4924508 (Theranostics, 2016):
Square brackets hold non-standard residues; d marks the D form. Peptide text beside a SMILES is read from it. * marks the point of attachment. Biotin = O=C1N[C@H]2[C@H](CS[C@H]2CCCCC(=O)*)N1

Assays:
[1] = Serum stability study in normal mouse serum, MALDI-TOF MS; assay type: in vitro ADME; conditions: 37 °C, result in words
[2] = test system: 4T1 breast carcinoma tumors / M2-like TAMs; assay: In vivo biodistribution study in 4T1 tumor model; parameters: species or system mouse; conditions: 20 min after injection, n = 3, result in words
In short: (§1)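 Female BALB/c mice (6 week-old) received CT-26 cells in the right flank or 4T1 cells in the mammary fat pad, and were used 2 weeks later (tumor diameter ≤1.5 cm). Sulfo-Cy5-labeled test compound (2.24 nmol, PBS/10% DMSO) or PBS was injected retro-orbitally. After 20 min, mice were PBS-perfused. Tumors were enzymatically dissociated, Fc-blocked, stained for CD11b/Ly-6G/F4/80, PFA-fixed and run on flow cytometry. Subsets were compared by one-way ANOVA/Tukey.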

[3] = test system: CT-26 colon carcinoma tumors / M2-like TAMs; assay: In vivo biodistribution study in CT-26 tumor model; parameters: species or system mouse; conditions: 20 min after injection, n = 5, result in words
In short: as §1

Molecule	protection against endolytic cleavage at the W10/W11 site in serum [1]	also measured
CC(=O)N[C@@H](Cc1ccc(O)cc1)C(=O)N[C@@H](CCC(=O)O)C(=O)N[C@@H](CCC(N)=O)C(=O)N[C@@H](CC(=O)O)C(=O)N1CCC[C@H]1C(=O)N[C@@H](Cc1c[nH]c2ccccc12)C(=O)NCC(=O)N[C@H](C(=O)N[C@@H](CCCNC(=N)N)C(=O)N[C@@H](Cc1ccc(O)cc1)C(=O)N[C@@H](Cc1c[nH]c2ccccc12)C(=O)N[C@H](Cc1ccc(O)cc1)C(=O)NCC(=O)NCC(=O)NCC(=O)N[C@@H](CO)C(=O)N[C@H](CCCCN)C(=O)N[C@H](CCCCN)C(=O)N[C@H](CCCCN)C(=O)N[C@@H](CCCCNC(=O)CCCC[C@@H]1SC[C@@H]2NC(=O)N[C@@H]21)C(N)=O)C(C)C [Y12y] (Ac-YEQDPWGVRYW[dY]GGGS[dK][dK][dK]K(Biotin)-NH2)	did not improve serum stability at the W10/W11 site	–
CC(=O)N[C@@H](Cc1ccc(O)cc1)C(=O)N[C@@H](CCC(=O)O)C(=O)N[C@@H](CCC(N)=O)C(=O)N[C@@H](CC(=O)O)C(=O)N1CCC[C@H]1C(=O)N[C@@H](Cc1c[nH]c2ccccc12)C(=O)NCC(=O)N[C@H](C(=O)N[C@@H](CCCNC(=N)N)C(=O)N[C@@H](Cc1c[nH]c2ccccc12)C(=O)N[C@@H](Cc1c[nH]c2ccccc12)C(=O)N[C@@H](Cc1ccc(O)cc1)C(=O)NCC(=O)NCC(=O)NCC(=O)N[C@@H](CO)C(=O)N[C@@H](CCCCN)C(=O)N[C@@H](CCCCN)C(=O)N[C@@H](CCCCN)C(=O)N[C@@H](CCCCNC(=O)CCCC[C@@H]1SC[C@@H]2NC(=O)N[C@@H]21)C(N)=O)C(C)C [K9R] (Ac-YEQDPWGVRWWYGGGSKKKK(Biotin)-NH2)	did not confer protection at the W10/W11 site	–
CC(=O)N[C@@H](Cc1ccc(O)cc1)C(=O)N[C@@H](CCC(=O)O)C(=O)N[C@@H](CCC(N)=O)C(=O)N[C@@H](CC(=O)O)C(=O)N1CCC[C@H]1C(=O)N[C@@H](Cc1c[nH]c2ccccc12)C(=O)NCC(=O)N[C@H](C(=O)N[C@@H](CCCCN)C(=O)N1CCC[C@H]1C(=O)N[C@@H](Cc1c[nH]c2ccccc12)C(=O)N[C@@H](Cc1ccc(O)cc1)C(=O)NCC(=O)NCC(=O)NCC(=O)N[C@@H](CO)C(=O)N[C@H](CCCCN)C(=O)N[C@H](CCCCN)C(=O)N[C@H](CCCCN)C(=O)N[C@@H](CCCCNC(=O)CCCC[C@@H]1SC[C@@H]2NC(=O)N[C@@H]21)C(N)=O)C(C)C [W10P] (Ac-YEQDPWGVKPWYGGGS[dK][dK][dK]K(Biotin)-NH2)	did not confer protection at the W10/W11 site	–
CC(=O)N[C@@H](Cc1ccc(O)cc1)C(=O)N[C@@H](CCC(=O)O)C(=O)N[C@@H](CCC(N)=O)C(=O)N[C@@H](CC(=O)O)C(=O)N1CCC[C@H]1C(=O)N[C@@H](Cc1c[nH]c2ccccc12)C(=O)NCC(=O)N[C@H](C(=O)N[C@@H](CCCCN)C(=O)N[C@@H](Cc1ccc(O)cc1)C(=O)N[C@@H](Cc1c[nH]c2ccccc12)C(=O)N[C@@H](Cc1ccc(O)cc1)C(=O)NCC(=O)NCC(=O)NCC(=O)N[C@@H](CO)C(=O)N[C@H](CCCCN)C(=O)N[C@H](CCCCN)C(=O)N[C@H](CCCCN)C(=O)N[C@@H](CCCCNC(=O)CCCC[C@@H]1SC[C@@H]2NC(=O)N[C@@H]21)C(N)=O)C(C)C [W10Y] (Ac-YEQDPWGVKYWYGGGS[dK][dK][dK]K(Biotin)-NH2)	did not confer protection at the W10/W11 site	–
CC(=O)N[C@@H](Cc1ccc(O)cc1)C(=O)N[C@@H](CCC(=O)O)C(=O)N[C@@H](CCC(N)=O)C(=O)N[C@@H](CC(=O)O)C(=O)N1CCC[C@H]1C(=O)N[C@@H](Cc1c[nH]c2ccccc12)C(=O)NCC(=O)N[C@H](C(=O)N[C@@H](CCCNC(=N)N)C(=O)N[C@@H](Cc1ccc(O)cc1)C(=O)N[C@@H](Cc1c[nH]c2ccccc12)C(=O)N[C@@H](Cc1ccc(O)cc1)C(=O)NCC(=O)NCC(=O)NCC(=O)N[C@@H](CO)C(=O)N[C@H](CCCCN)C(=O)N[C@H](CCCCN)C(=O)N[C@H](CCCCN)C(=O)N[C@@H](CCCCNC(=O)CCCC[C@@H]1SC[C@@H]2NC(=O)N[C@@H]21)C(N)=O)C(C)C [AcM2pep(RY)Biotin] (Ac-YEQDPWGVRYWYGGGS[dK][dK][dK]K(Biotin)-NH2)	did not improve serum stability at the W10/W11 site	–
CGYEQDPWGVRYWYGCkkk(k(N3)-sulfoCy5) (disulfide) [Cyclic M2pep(RY)-sulfoCy5]	–	intratumoral accumulation in M2-like TAMs (flow cytometry) [2]: accumulated preferentially in M2-like TAMs; intratumoral selectivity to M2-like TAMs over M1-like TAMs and CD11b- cells [3]: selectivity to M2-like TAMs over M1-like TAMs and non-TAM CD11b^- cells was observed; intratumoral uptake in M2-like TAMs (flow cytometry) [3]: significantly higher uptake in M2-like TAMs compared to M2pep-sulfoCy5
CC(=O)N[C@@H](Cc1ccc(O)cc1)C(=O)N[C@@H](CCC(=O)O)C(=O)N[C@@H](CCC(N)=O)C(=O)N[C@@H](CC(=O)O)C(=O)N1CCC[C@H]1C(=O)N[C@@H](Cc1c[nH]c2ccccc12)C(=O)NCC(=O)N[C@H](C(=O)N[C@@H](CCCCN)C(=O)N[C@@H](Cc1c[nH]c2ccccc12)C(=O)N[C@@H](Cc1c[nH]c2ccccc12)C(=O)N[C@@H](Cc1ccc(O)cc1)C(=O)NCC(=O)NCC(=O)NCC(=O)N[C@@H](CO)C(=O)N[C@@H](CCCCN)C(=O)N[C@@H](CCCCN)C(=O)N[C@@H](CCCCN)C(=O)N[C@@H](CCCCNC(=O)CCCC[C@@H]1SC[C@@H]2NC(=O)N[C@@H]21)C(N)=O)C(C)C [AcM2pepBiotin] (Ac-YEQDPWGVKWWYGGGSKKKK(Biotin)-NH2)	–	overall serum stability [1]: did not improve the overall serum stability; resistance to N-terminal (exolytic) degradation in serum [1]: resistant to N-terminal degradation
CC(=O)N[C@@H](Cc1ccc(O)cc1)C(=O)N[C@@H](CCC(=O)O)C(=O)N[C@@H](CCC(N)=O)C(=O)N[C@@H](CC(=O)O)C(=O)N1CCC[C@H]1C(=O)N[C@@H](Cc1c[nH]c2ccccc12)C(=O)NCC(=O)N[C@H](C(=O)N[C@@H](CCCCN)C(=O)N[C@H](Cc1c[nH]c2ccccc12)C(=O)N[C@@H](Cc1c[nH]c2ccccc12)C(=O)N[C@@H](Cc1ccc(O)cc1)C(=O)NCC(=O)NCC(=O)NCC(=O)N[C@@H](CO)C(=O)N[C@@H](CCCCN)C(=O)N[C@@H](CCCCN)C(=O)N[C@@H](CCCCN)C(=O)N[C@@H](CCCCNC(=O)CCCC[C@@H]1SC[C@@H]2NC(=O)N[C@@H]21)C(N)=O)C(C)C [W10w] (Ac-YEQDPWGVK[dW]WYGGGSKKKK(Biotin)-NH2)	effective protection against endolytic cleavage at the W10/W11 site	–
YEQDPWGVKWWYGGGSKKK(k(N3)-sulfoCy5) [M2pep-sulfoCy5]	–	intratumoral selectivity to M2-like TAMs over M1-like TAMs and CD11b- cells [3]: selectivity to M2-like TAMs over M1-like TAMs and non-TAM CD11b^- cells was observed
